In experiment [1] the target is T1, Peroxisome proliferator-activated receptor delta (Homo sapiens) (UniProt Q03181).
T1 sequence (whole entry): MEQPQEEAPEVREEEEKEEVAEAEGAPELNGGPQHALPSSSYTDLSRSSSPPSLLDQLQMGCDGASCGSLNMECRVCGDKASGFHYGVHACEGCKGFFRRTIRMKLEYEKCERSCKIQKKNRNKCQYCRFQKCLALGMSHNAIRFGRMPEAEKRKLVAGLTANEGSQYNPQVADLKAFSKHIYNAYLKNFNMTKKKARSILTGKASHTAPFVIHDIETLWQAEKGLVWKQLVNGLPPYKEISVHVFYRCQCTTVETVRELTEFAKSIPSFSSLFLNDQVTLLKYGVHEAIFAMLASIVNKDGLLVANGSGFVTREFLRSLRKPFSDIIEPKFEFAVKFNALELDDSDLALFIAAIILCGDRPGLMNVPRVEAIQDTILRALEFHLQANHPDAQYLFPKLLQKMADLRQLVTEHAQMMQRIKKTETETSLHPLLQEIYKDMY
Put plainly: Inhibition of PPARdelta at 3 uM.

In experiment [2] the test system is Rattus norvegicus. The experiment in a line: Antidiabetic activity in glucose loaded albino Sprague-Dawley rat model assessed as decrease in blood glucose level at 100 mg/kg, po. Format: functional. Summed up:
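Rats in groups of five were bled at baseline, then gavaged with test sample at 100 mg/kg. A glucose load of 2 g/kg was given 30 min later. Blood was collected at 30, 60, 90 and 120 min.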

The subject of experiment [3] is Rattus norvegicus. The experiment in a line: Inhibition of cholesterol level in triton treated Charles Foster rat at 100 mg/kg, po. The format is functional. Summed up: (§1)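 Male Charles Foster rats (200–225 g) were used, six per group. They received Triton WR-1339 200 mg/kg i.p. together with oral compound at 100 mg/kg in 2% aqueous gum acacia, over 18 h; vehicle controls were included. Rats were then fasted overnight and bled retro-orbitally. Serum total cholesterol, phospholipids and triglyceride were assayed.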

The subject of experiment [4] is Rattus norvegicus. The experiment in a line: Inhibition of phospholipids level in triton treated Charles Foster rat at 100 mg/kg, po. The format is functional. A digest of the protocol:
as §1

Experiment [5] has as its system Rattus norvegicus. The experiment in a line: Inhibition of triglyceride level in triton treated Charles Foster rat at 100 mg/kg, po. Format: functional. Summed up: as §1
Experiment [6] has as its target T2, Peroxisome proliferator-activated receptor alpha (Homo sapiens) (UniProt Q07869).
T2 sequence (whole entry): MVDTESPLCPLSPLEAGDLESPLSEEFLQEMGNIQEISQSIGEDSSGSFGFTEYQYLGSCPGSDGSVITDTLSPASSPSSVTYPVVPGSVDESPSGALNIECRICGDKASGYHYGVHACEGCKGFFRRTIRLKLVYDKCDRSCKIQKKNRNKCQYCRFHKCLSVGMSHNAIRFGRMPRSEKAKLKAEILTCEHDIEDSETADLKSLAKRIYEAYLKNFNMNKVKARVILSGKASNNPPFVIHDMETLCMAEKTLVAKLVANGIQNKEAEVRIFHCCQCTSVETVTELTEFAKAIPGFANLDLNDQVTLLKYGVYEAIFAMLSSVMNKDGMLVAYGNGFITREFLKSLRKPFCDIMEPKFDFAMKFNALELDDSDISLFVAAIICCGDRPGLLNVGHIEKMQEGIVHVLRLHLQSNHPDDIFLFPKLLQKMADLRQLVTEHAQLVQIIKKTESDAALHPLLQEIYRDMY
Put plainly: Inhibition of PPARalpha at 50 uM.

Experiment [7] deals with Rattus norvegicus. The experiment in a line: Antidiabetic activity in sucrose loaded albino Sprague-Dawley rat model assessed as decrease in blood glucose level at 100 mg/kg, po. The format is functional. A digest of the protocol: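 Male Sprague–Dawley rats were fasted overnight and used in groups of five. Baseline blood was taken, then test sample was gavaged at 100 mg/kg. A sucrose load of […] followed 30 min later.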

This note sets out measurements from ChEMBL document CHEMBL1142330, “Omega-(2-Naphthyloxy) amino alkanes as a novel class of anti-hyperglycemic and lipid lowering agents” (Bioorg Med Chem, 2008).

Usually inhibition stands for the share of the control response that was lost under treatment. A higher inhibition goes with strong suppression. In general, inhibition in vivo refers to the change of the read-out against control, counted positive when it falls.

For the molecule `CCCN(CCCOc1ccc2ccccc2c1)c1ccc(OC)cc1`, the inhibition was 9.6% in experiment [1] and 10.9% in experiment [6]. For the same molecule, the inhibition in vivo at 100 mg/kg with Rattus norvegicus [2] was determined as 11.6%; in the experiment on Rattus norvegicus [3], 14%; with Rattus norvegicus [4], 27%; with Rattus norvegicus [5], 12%; in the experiment with Rattus norvegicus [7], 37.2%.
Turning to `c1ccc(CNCCCCOc2ccc3ccccc3c2)cc1`, the inhibition in experiment [1] was determined as 22.4%; in experiment [6], 21.3%. Also, the inhibition in vivo at 100 mg/kg worked out at 8.89% with Rattus norvegicus [2]; 10.1% in the experiment on Rattus norvegicus [3]; 18% in the experiment with Rattus norvegicus [4]; 5% in the experiment with Rattus norvegicus [5]; 16% in the experiment with Rattus norvegicus [7].
Consider `COc1cccc(CNCCCOc2ccc3ccccc3c2)c1`, for which the inhibition in vivo at 100 mg/kg came to 1.23% in the experiment with Rattus norvegicus [2]; 14% in the experiment on Rattus norvegicus [3]; 22% in the experiment on Rattus norvegicus [4]; 22% in the experiment with Rattus norvegicus [5]; 8.3% in the experiment with Rattus norvegicus [7].
As for `C/C=C1\C(=O)C[C@H]2[C@@H]3CCC4=CC(=O)CC[C@]4(C)[C@H]3CC[C@]12C` [GUGGULSTERONE], the figures for the inhibition in vivo at 100 mg/kg in the experiment on Rattus norvegicus [3], in the experiment with Rattus norvegicus [4] and in the experiment on Rattus norvegicus [5] were 34%, 33% and 30%, respectively.
On to `CCN(CCCOc1ccc2ccccc2c1)c1ccc(OC)cc1`, for which the inhibition came out at 17.3% in experiment [1] and 20.3% in experiment [6]. Besides, the results for the inhibition in vivo at 100 mg/kg with Rattus norvegicus [2] and in the experiment with Rattus norvegicus [7] were 6.88% and 13.5%, respectively.
Consider `COc1ccc(NCCOc2ccc3ccccc3c2)cc1`, for which the inhibition in experiment [1] was 24.6%; in experiment [6] it was 22.2%. In addition, the inhibition in vivo at 100 mg/kg is 10.6% with Rattus norvegicus [2] and 19.4% in the experiment with Rattus norvegicus [7].
In the same order, the values of `c1ccc(CNCCCOc2ccc3ccccc3c2)cc1` are 29.1%, 28.4%, 13.8% and 40.5%.
`CCCCCCCCNCCCOc1ccc2ccccc2c1`: the values for the inhibition in experiment [1] and in experiment [6] were 7.9% and 11.4%, respectively. Besides, the results for the inhibition in vivo at 100 mg/kg with Rattus norvegicus [2] and in the experiment with Rattus norvegicus [7] were 17% and 32%, respectively.
As for `CCCCN(CCCOc1ccc2ccccc2c1)c1ccc(OC)cc1`, the inhibition came to 8.4% in experiment [1] and 8.5% in experiment [6]. The inhibition in vivo at 100 mg/kg with Rattus norvegicus [2] came out at 13.5%; in the experiment on Rattus norvegicus [3], 15%; in the experiment with Rattus norvegicus [4], 25%; with Rattus norvegicus [5], 17%; in the experiment with Rattus norvegicus [7], 4.4%.
For the molecule `Cc1ccc(NCCCCOc2ccc3ccccc3c2)cc1`, the values for the inhibition in vivo at 100 mg/kg in the experiment on Rattus norvegicus [2] and in the experiment on Rattus norvegicus [7] were 3.21% and 6.9%, respectively.
Consider `CCO[C@@H](Cc1ccc(OCCc2ccc(OS(C)(=O)=O)cc2)cc1)C(=O)O`, for which, in experiment [6], the inhibition is 55.5%.
Consider `COc1ccc(NCCCCOc2ccc3ccccc3c2)cc1`, for which the values for the inhibition in experiment [1] and in experiment [6] were 16.3% and 18.3%, respectively. Further, the inhibition in vivo at 100 mg/kg with Rattus norvegicus [2] was 3.89%; with Rattus norvegicus [3] it was 24%; in the experiment on Rattus norvegicus [4], 36%; with Rattus norvegicus [5], 22%; in the experiment on Rattus norvegicus [7] it was 5.09%.
Consider `Cc1ccc(NCCOc2ccc3ccccc3c2)cc1`, for which the inhibition in vivo at 100 mg/kg came to 2.45% in the experiment with Rattus norvegicus [2]; 27% with Rattus norvegicus [3]; 30% in the experiment on Rattus norvegicus [4]; 18% in the experiment with Rattus norvegicus [5]; 6.99% in the experiment on Rattus norvegicus [7].
With `COc1ccc(N(C)CCCOc2ccc3ccccc3c2)cc1`, the inhibition in experiment [1] turned out to be 19.3%; in experiment [6] it was 22.5%. Also, the inhibition in vivo at 100 mg/kg in the experiment on Rattus norvegicus [2] was determined as 8.2%; with Rattus norvegicus [3] it was 11%; in the experiment on Rattus norvegicus [4] it was 19%; in the experiment with Rattus norvegicus [5], 15%; in the experiment on Rattus norvegicus [7], 14.5%.
